# Reference: ChEMBL document CHEMBL4689842, “EUbOPEN Chemogenomics Library wave 1” (2021)
# Several values for one entry are separate records, joined by “and”; a condition that tells them apart may be missing. Equal entries are not always repeated.
# Key:
# Type in all cases: toxicity, cell-based
# U2OS [1] = test: Multiplex assay against U2OS; conditions: human
# In short: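 Values for tubulin, mitochondrial-mass and membrane-permeability phenotypes are per cents of cells with healthy nuclei. These cells were identified by CellPathfinder machine-learning gating of live cells that had been stained at seeding with Hoechst33342, BioTracker Green Microtubule Cytoskeleton Dye, MitoTracker Red and Annexin V Alexa Fluor 680 and imaged on a CQ1 microscope at 37°C and 5% CO2 after compound addition. The gating first set Hoechst high-intensity objects apart from normal cells, then split normal cells into healthy, pyknosed or fragmented nuclei, and pyknosed cells into mitotic or apoptotic.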
# HEK-293T = test: Incucyte cell viability with HEK293T; conditions: human, 10 µM, compound concentration 10 uM; also: filed as whole numbers so only -1 and 0 and 1 occur
# Fibroblast = test: Incucyte cell viability with human fibroblast; conditions: 10 µM, compound concentration 10 uM; also: filed as whole numbers so only -1 and 0 and 1 occur
# U2OS [2] = test: Incucyte cell viability with U2OS; conditions: human, 10 µM, compound concentration 10 uM; also: filed as whole numbers so only -1 and 0 and 1 occur
# [3] = 12 h, 1 µM, compound concentration 1 uM, replicate 1
# [4] = 12 h, 1 µM, compound concentration 1 uM, replicate 2
# [5] = 12 h, 10 µM, compound concentration 10 uM, replicate 1
# [6] = 12 h, 10 µM, compound concentration 10 uM, replicate 2
# [7] = 24 h, 1 µM, compound concentration 1 uM, replicate 1
# [8] = 24 h, 1 µM, compound concentration 1 uM, replicate 2
# [9] = 24 h, 10 µM, compound concentration 10 uM, replicate 1
# [10] = 24 h, 10 µM, compound concentration 10 uM, replicate 2
# [11] = 48 h, 10 µM, compound concentration 10 uM, replicate 1
# [12] = 48 h, 10 µM, compound concentration 10 uM, replicate 2
# [13] = 0 h, replicate number 1, timepoint 0 hours
# [14] = 6 h, replicate number 1, timepoint 6 hours
# [15] = 18 h, replicate number 1, timepoint 18 hours
# [16] = 24 h, replicate number 1, timepoint 24 hours
# [17] = 12 h, replicate number 1, timepoint 12 hours
compound,measurement,setting,value
Cc1c(Nc2ccc(S(=O)(=O)N3CCN(C)CC3)cc2F)nc2ccc(-c3cnn(C4CC4)c3)cn2c1=O,Population Apoptotic (%),U2OS [1]; [3],12%
same,Population Fragmented Nuclei (%),U2OS [1]; [3],4%
same,Population Healthy Nuclei (%),U2OS [1]; [3],91%
same,Population Hoechst High Intensity Objects (%),U2OS [1]; [3],2%
same,Population Membrane Permeable-Phenotype (%),U2OS [1]; [3],5%
same,Population Mitochondria Different-Phenotype (%),U2OS [1]; [3],15%
same,Population Mitotic Cells (%),U2OS [1]; [3],87%
same,Population Normal (%),U2OS [1]; [3],97%
same,Population Pyknosed Nuclei (%),U2OS [1]; [3],4%
same,Population Tubulin-Different-Phenotype (%),U2OS [1]; [3],18%
same,Total Cell Count,U2OS [1]; [3],160
same,Population Apoptotic (%),U2OS [1]; [4],0%
same,Population Fragmented Nuclei (%),U2OS [1]; [4],5%
same,Population Healthy Nuclei (%),U2OS [1]; [4],93%
same,Population Hoechst High Intensity Objects (%),U2OS [1]; [4],8%
same,Population Membrane Permeable-Phenotype (%),U2OS [1]; [4],10%
same,Population Mitochondria Different-Phenotype (%),U2OS [1]; [4],17%
same,Population Mitotic Cells (%),U2OS [1]; [4],100%
same,Population Normal (%),U2OS [1]; [4],91%
same,Population Pyknosed Nuclei (%),U2OS [1]; [4],1%
same,Population Tubulin-Different-Phenotype (%),U2OS [1]; [4],15%
same,Total Cell Count,U2OS [1]; [4],119
same,Population Apoptotic (%),U2OS [1]; [5],29% and 44%
same,Population Fragmented Nuclei (%),U2OS [1]; [5],21% and 30%
same,Population Healthy Nuclei (%),U2OS [1]; [5],73% and 60%
same,Population Hoechst High Intensity Objects (%),U2OS [1]; [5],34% and 46%
same,Population Mitotic Cells (%),U2OS [1]; [5],70% and 55%
same,Population Normal (%),U2OS [1]; [5],65% and 53%
same,Population Pyknosed Nuclei (%),U2OS [1]; [5],5% and 8%
same,Population Tubulin-Different-Phenotype (%),U2OS [1]; [5],12% and 27%
same,Total Cell Count,U2OS [1]; [5],201 and 120
same,Population Fragmented Nuclei (%),U2OS [1]; [6],56%
same,Population Healthy Nuclei (%),U2OS [1]; [6],42% and 39%
same,Population Hoechst High Intensity Objects (%),U2OS [1]; [6],41% and 58%
same,Population Membrane Permeable-Phenotype (%),U2OS [1]; [6],17% and 8%
same,Population Mitochondria Different-Phenotype (%),U2OS [1]; [6],11% and 23%
same,Population Mitotic Cells (%),U2OS [1]; [6],80% and 35%
same,Population Normal (%),U2OS [1]; [6],58% and 41%
same,Population Pyknosed Nuclei (%),U2OS [1]; [6],1% and 3%
same,Population Tubulin-Different-Phenotype (%),U2OS [1]; [6],11% and 8%
same,Population Apoptotic (%),U2OS [1]; [7],0%
same,Population Fragmented Nuclei (%),U2OS [1]; [7],1%
same,Population Healthy Nuclei (%),U2OS [1]; [7],95%
same,Population Hoechst High Intensity Objects (%),U2OS [1]; [7],1%
same,Population Membrane Permeable-Phenotype (%),U2OS [1]; [7],7%
same,Population Mitochondria Different-Phenotype (%),U2OS [1]; [7],7%
same,Population Mitotic Cells (%),U2OS [1]; [7],100%
same,Population Normal (%),U2OS [1]; [7],98%
same,Population Pyknosed Nuclei (%),U2OS [1]; [7],2%
same,Population Tubulin-Different-Phenotype (%),U2OS [1]; [7],17%
same,Total Cell Count,U2OS [1]; [7],173
same,Population Apoptotic (%),U2OS [1]; [8],11%
same,Population Fragmented Nuclei (%),U2OS [1]; [8],4%
same,Population Healthy Nuclei (%),U2OS [1]; [8],89%
same,Population Hoechst High Intensity Objects (%),U2OS [1]; [8],3%
same,Population Membrane Permeable-Phenotype (%),U2OS [1]; [8],8%
same,Population Mitochondria Different-Phenotype (%),U2OS [1]; [8],29%
same,Population Mitotic Cells (%),U2OS [1]; [8],88%
same,Population Normal (%),U2OS [1]; [8],96%
same,Population Pyknosed Nuclei (%),U2OS [1]; [8],6%
same,Population Tubulin-Different-Phenotype (%),U2OS [1]; [8],20%
same,Total Cell Count,U2OS [1]; [8],122
same,Population Apoptotic (%),U2OS [1]; [9],29% and 32%
same,Population Fragmented Nuclei (%),U2OS [1]; [9],15% and 33%
same,Population Healthy Nuclei (%),U2OS [1]; [9],77% and 56%
same,Population Hoechst High Intensity Objects (%),U2OS [1]; [9],27% and 49%
same,Population Membrane Permeable-Phenotype (%),U2OS [1]; [9],14% and 7%
same,Population Mitochondria Different-Phenotype (%),U2OS [1]; [9],8% and 22%
same,Population Mitotic Cells (%),U2OS [1]; [9],70% and 67%
same,Population Normal (%),U2OS [1]; [9],72% and 50%
same,Population Pyknosed Nuclei (%),U2OS [1]; [9],6% and 10%
same,Population Tubulin-Different-Phenotype (%),U2OS [1]; [9],7% and 16%
same,Total Cell Count,U2OS [1]; [9],284 and 128
same,Population Apoptotic (%),U2OS [1]; [10],22% and 60%
same,Population Fragmented Nuclei (%),U2OS [1]; [10],56% and 58%
same,Population Healthy Nuclei (%),U2OS [1]; [10],41% and 37%
same,Population Hoechst High Intensity Objects (%),U2OS [1]; [10],40% and 58%
same,Population Membrane Permeable-Phenotype (%),U2OS [1]; [10],16% and 13%
same,Population Mitochondria Different-Phenotype (%),U2OS [1]; [10],9% and 23%
same,Population Mitotic Cells (%),U2OS [1]; [10],77% and 40%
same,Population Normal (%),U2OS [1]; [10],59% and 41%
same,Population Pyknosed Nuclei (%),U2OS [1]; [10],2% and 3%
same,Population Tubulin-Different-Phenotype (%),U2OS [1]; [10],8% and 13%
same,Population Apoptotic (%),U2OS [1]; [11],43%
same,Population Fragmented Nuclei (%),U2OS [1]; [11],23%
same,Population Healthy Nuclei (%),U2OS [1]; [11],67%
same,Population Hoechst High Intensity Objects (%),U2OS [1]; [11],39%
same,Population Membrane Permeable-Phenotype (%),U2OS [1]; [11],4%
same,Population Mitochondria Different-Phenotype (%),U2OS [1]; [11],8%
same,Population Mitotic Cells (%),U2OS [1]; [11],56%
same,Population Normal (%),U2OS [1]; [11],60%
same,Population Pyknosed Nuclei (%),U2OS [1]; [11],8%
same,Population Tubulin-Different-Phenotype (%),U2OS [1]; [11],18%
same,Total Cell Count,U2OS [1]; [11],130
same,Population Apoptotic (%),U2OS [1]; [12],71%
same,Population Fragmented Nuclei (%),U2OS [1]; [12],57%
same,Population Healthy Nuclei (%),U2OS [1]; [12],38%
same,Population Hoechst High Intensity Objects (%),U2OS [1]; [12],53%
same,Population Membrane Permeable-Phenotype (%),U2OS [1]; [12],11%
same,Population Mitochondria Different-Phenotype (%),U2OS [1]; [12],17%
same,Population Mitotic Cells (%),U2OS [1]; [12],28%
same,Population Normal (%),U2OS [1]; [12],46%
same,Population Pyknosed Nuclei (%),U2OS [1]; [12],3%
same,Population Tubulin-Different-Phenotype (%),U2OS [1]; [12],8%
same,Total Cell Count,U2OS [1]; [12],45
same,Growth Rate,HEK-293T; [13],1
same,Growth Rate,HEK-293T; [14],0
same,Growth Rate,"HEK-293T; 12 h, replicate number 2, timepoint 12 hours",1
same,Growth Rate,HEK-293T; [15],1
same,Growth Rate,HEK-293T; [16],1
same,Growth Rate,Fibroblast; [13],0
same,Growth Rate,Fibroblast; [17],1
same,Growth Rate,Fibroblast; [15],1
same,Growth Rate,Fibroblast; [16],1
same,Growth Rate,"U2OS [2]; 0 h, replicate number 2, timepoint 0 hours",0
same,Growth Rate,U2OS [2]; [14],1
same,Growth Rate,U2OS [2]; [17],0
same,Growth Rate,U2OS [2]; [15],0
same,Growth Rate,"U2OS [2]; 18 h, replicate number 2, timepoint 18 hours",1
same,Growth Rate,U2OS [2]; [16],0
same,Growth Rate,"U2OS [2]; 24 h, replicate number 2, timepoint 24 hours",1
